# Results from ChEMBL document CHEMBL4052823, “Extra Sugar on Vancomycin: New Analogues for Combating Multidrug-Resistant Staphylococcus aureus and Vancomycin-Resistant Enterococci” (J Med Chem, 2018).
# Legend:
# Type in all cases: functional
# [1] = system: Staphylococcus aureus; test: Antibacterial activity against healthcare-associated methicillin-resistant/vancomycin-intermediate Staphylococcus aureus Mu50 after 24 hrs by broth microdilution method; conditions: Mu50, 24 h
# Outline: (§1)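 Broth microdilution in cation-adjusted Mueller-Hinton II broth. DMSO stocks were diluted in broth and twofold serially from 128 to 0.0625 μg/mL or lower. Each well was inoculated with ~10^5 CFU of exponential-phase bacteria and incubated at 37 °C for 24 h. MIC was the lowest concentration giving complete growth inhibition, read per CLSI. Growth controls contained broth plus DMSO.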
# [2] = system: Enterococcus faecium; test: Antibacterial activity against glycopeptide-resistant Enterococcus faecium Efm-HS-06188 vanA after 24 hrs by broth microdilution method; conditions: Efm-HS-06188, 24 h; outline: as §1
# [3] = system: Enterococcus faecium; test: Antibacterial activity against glycopeptide-resistant Enterococcus faecium Efm-HS-0649 vanA after 24 hrs by broth microdilution method; conditions: Efm-HS-0649, 24 h; outline: as §1
# [4] = system: Enterococcus faecium; test: Antibacterial activity against glycopeptide-resistant Enterococcus faecium Efm-HS-vb01 vanB after 24 hrs by broth microdilution method; conditions: Efm-HS-vb01, 24 h; outline: as §1
# [5] = system: Enterococcus faecium; test: Antibacterial activity against glycopeptide-resistant Enterococcus faecium Efm-HS-0847 vanM after 24 hrs by broth microdilution method; conditions: Efm-HS-0847, 24 h; outline: as §1
# [6] = system: Enterococcus faecium; test: Antibacterial activity against glycopeptide-resistant Enterococcus faecium Efm-HS-08257 vanM after 24 hrs by broth microdilution method; conditions: Efm-HS-08257, 24 h; outline: as §1
# [7] = system: Staphylococcus aureus; test: Antibacterial activity against vancomycin/methicillin-susceptible Staphylococcus aureus Newman […] after 24 hrs by broth microdilution method
# Outline: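 Broth microdilution in cation-adjusted Mueller-Hinton II broth. […] Each well received ~10^5 CFU of exponential-phase bacteria and was incubated at 37 °C for 24 h. MIC was taken as the lowest concentration giving complete growth inhibition, interpreted per CLSI.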
Structure (SMILES),MIC90 [1],MIC [2],MIC [3],MIC [4],MIC [5],MIC [6],MIC90 [7]
CN[C@H](CC(C)C)C(=O)N[C@H]1C(=O)N[C@@H](CC(N)=O)C(=O)N[C@H]2C(=O)N[C@H]3C(=O)N[C@H](C(=O)N[C@H](C(=O)NCCCN(C)C)c4cc(O)c(C)c(O)c4-c4cc3ccc4O)[C@H](O)c3ccc(c(Cl)c3)Oc3cc2cc(c3O[C@@H]2O[C@H](CO)[C@@H](O)[C@H](O)[C@H]2O[C@H]2C[C@](C)(NCc3ccc(-c4ccc(Cl)cc4)cc3)[C@H](O)[C@H](C)O2)Oc2ccc(cc2Cl)[C@H]1O,1 µg/mL,1 µg/mL,0.5 µg/mL,2 µg/mL,1 µg/mL,0.12 µg/mL,1 µg/mL
CCCCCCc1ccc(CN[C@@]2(C)C[C@H](O[C@H]3[C@H](Oc4c5cc6cc4Oc4ccc(cc4Cl)[C@@H](O)[C@@H](NC(=O)[C@@H](CC(C)C)NC)C(=O)N[C@@H](CC(N)=O)C(=O)N[C@H]6C(=O)N[C@H]4C(=O)N[C@H](C(=O)N[C@H](C(=O)O)c6cc(O)c(CN[C@H]7C(O)O[C@H](CO)[C@H](O)[C@@H]7O)c(O)c6-c6cc4ccc6O)[C@H](O)c4ccc(c(Cl)c4)O5)O[C@H](CO)[C@@H](O)[C@@H]3O)O[C@@H](C)[C@H]2O)cc1 (stereo partly drawn),0.5 µg/mL,8 µg/mL,8 µg/mL,1 µg/mL,32 µg/mL,16 µg/mL,0.25 µg/mL
CCCCCCCCCCNCCN[C@@]1(C)C[C@H](O[C@H]2[C@H](Oc3c4cc5cc3Oc3ccc(cc3Cl)[C@@H](O)[C@@H](NC(=O)[C@@H](CC(C)C)NC)C(=O)N[C@@H](CC(N)=O)C(=O)N[C@H]5C(=O)N[C@H]3C(=O)N[C@H](C(=O)N[C@H](C(=O)O)c5cc(O)c(CN[C@H]6C(O)O[C@H](CO)[C@H](O)[C@@H]6O)c(O)c5-c5cc3ccc5O)[C@H](O)c3ccc(c(Cl)c3)O4)O[C@H](CO)[C@@H](O)[C@@H]2O)O[C@@H](C)[C@H]1O (stereo partly drawn),0.5 µg/mL,8 µg/mL,16 µg/mL,1 µg/mL,8 µg/mL,8 µg/mL,0.12 µg/mL
CN[C@H](CC(C)C)C(=O)N[C@H]1C(=O)N[C@@H](CC(N)=O)C(=O)N[C@H]2C(=O)N[C@H]3C(=O)N[C@H](C(=O)N[C@H](C(=O)O)c4cc(O)c(CNCCO)c(O)c4-c4cc3ccc4O)[C@H](O)c3ccc(c(Cl)c3)Oc3cc2cc(c3O[C@@H]2O[C@H](CO)[C@@H](O)[C@H](O)[C@H]2O[C@H]2C[C@](C)(NCc3ccc(OCc4cccc(-c5ccccc5)c4C)c(Cl)c3)[C@H](O)[C@H](C)O2)Oc2ccc(cc2Cl)[C@H]1O,0.5 µg/mL,0.5 µg/mL,1 µg/mL,1 µg/mL,2 µg/mL,1 µg/mL,0.12 µg/mL
CN[C@H](CC(C)C)C(=O)N[C@H]1C(=O)N[C@@H](CC(N)=O)C(=O)N[C@H]2C(=O)N[C@H]3C(=O)N[C@H](C(=O)N[C@H](C(=O)O)c4cc(O)c(CNCP(=O)(O)O)c(O)c4-c4cc3ccc4O)[C@H](O)c3ccc(c(Cl)c3)Oc3cc2cc(c3O[C@@H]2O[C@H](CO)[C@@H](O)[C@H](O)[C@H]2O[C@H]2C[C@](C)(NCc3ccc(-c4ccc(Cl)cc4)cc3)[C@H](O)[C@H](C)O2)Oc2ccc(cc2Cl)[C@H]1O,0.5 µg/mL,4 µg/mL,2 µg/mL,0.25 µg/mL,2 µg/mL,0.12 µg/mL,0.5 µg/mL
CN[C@H](CC(C)C)C(=O)N[C@H]1C(=O)N[C@@H](CC(N)=O)C(=O)N[C@H]2C(=O)N[C@H]3C(=O)N[C@H](C(=O)N[C@H](C(=O)O)c4cc(O)c(CNCCCNC(=O)[C@H](O)[C@@H](O)[C@H](O)[C@H](O)CO)c(O)c4-c4cc3ccc4O)[C@H](O)c3ccc(c(Cl)c3)Oc3cc2cc(c3O[C@@H]2O[C@H](CO)[C@@H](O)[C@H](O)[C@H]2O[C@H]2C[C@](C)(NCc3ccc(C#C[Si](C)(C)C)cc3)[C@H](O)[C@H](C)O2)Oc2ccc(cc2Cl)[C@H]1O,2 µg/mL,,,,,,1 µg/mL
CCCCCCCCCN[C@@]1(C)C[C@H](O[C@H]2[C@H](Oc3c4cc5cc3Oc3ccc(cc3Cl)[C@@H](O)[C@@H](NC(=O)[C@@H](CC(C)C)NC)C(=O)N[C@@H](CC(N)=O)C(=O)N[C@H]5C(=O)N[C@H]3C(=O)N[C@H](C(=O)N[C@H](C(=O)O)c5cc(O)c(CNCCCNC(=O)[C@H](O)[C@@H](O)[C@H](O)[C@H](O)CO)c(O)c5-c5cc3ccc5O)[C@H](O)c3ccc(c(Cl)c3)O4)O[C@H](CO)[C@@H](O)[C@@H]2O)O[C@@H](C)[C@H]1O,2 µg/mL,,,,,,0.5 µg/mL
CCCCCCCCCCC(=O)N[C@@]1(C)C[C@H](O[C@H]2[C@H](Oc3c4cc5cc3Oc3ccc(cc3Cl)[C@@H](O)[C@@H](NC(=O)[C@@H](CC(C)C)NC)C(=O)N[C@@H](CC(N)=O)C(=O)N[C@H]5C(=O)N[C@H]3C(=O)N[C@H](C(=O)N[C@H](C(=O)O)c5cc(O)c(CNCCCNC(=O)[C@H](O)[C@@H](O)[C@H](O)[C@H](O)CO)c(O)c5-c5cc3ccc5O)[C@H](O)c3ccc(c(Cl)c3)O4)O[C@H](CO)[C@@H](O)[C@@H]2O)O[C@@H](C)[C@H]1O,32 µg/mL,,,,,,16 µg/mL
CCCCCCCCCCNCCN[C@@]1(C)C[C@H](O[C@H]2[C@H](Oc3c4cc5cc3Oc3ccc(cc3Cl)[C@@H](O)[C@@H](NC(=O)[C@@H](CC(C)C)NC)C(=O)N[C@@H](CC(N)=O)C(=O)N[C@H]5C(=O)N[C@H]3C(=O)N[C@H](C(=O)N[C@H](C(=O)O)c5cc(O)c(CN[C@H]6C(O)O[C@H](CO)[C@@H](O)[C@@H]6O)c(O)c5-c5cc3ccc5O)[C@H](O)c3ccc(c(Cl)c3)O4)O[C@H](CO)[C@@H](O)[C@@H]2O)O[C@@H](C)[C@H]1O (stereo partly drawn),8 µg/mL,64 µg/mL,64 µg/mL,16 µg/mL,32 µg/mL,8 µg/mL,4 µg/mL
CCc1ccc(CN[C@@]2(C)C[C@H](O[C@H]3[C@H](Oc4c5cc6cc4Oc4ccc(cc4Cl)[C@@H](O)[C@@H](NC(=O)[C@@H](CC(C)C)NC)C(=O)N[C@@H](CC(N)=O)C(=O)N[C@H]6C(=O)N[C@H]4C(=O)N[C@H](C(=O)N[C@H](C(=O)O)c6cc(O)c(CNCCO)c(O)c6-c6cc4ccc6O)[C@H](O)c4ccc(c(Cl)c4)O5)O[C@H](CO)[C@@H](O)[C@@H]3O)O[C@@H](C)[C@H]2O)cc1,4 µg/mL,,,,,,2 µg/mL
CCCCCCc1ccc(CN[C@@]2(C)C[C@H](O[C@H]3[C@H](Oc4c5cc6cc4Oc4ccc(cc4Cl)[C@@H](O)[C@@H](NC(=O)[C@@H](CC(C)C)NC)C(=O)N[C@@H](CC(N)=O)C(=O)N[C@H]6C(=O)N[C@H]4C(=O)N[C@H](C(=O)N[C@H](C(=O)O)c6cc(O)c(CNCCCNC(=O)[C@H](O)[C@@H](O)[C@H](O)[C@H](O)CO)c(O)c6-c6cc4ccc6O)[C@H](O)c4ccc(c(Cl)c4)O5)O[C@H](CO)[C@@H](O)[C@@H]3O)O[C@@H](C)[C@H]2O)cc1,0.5 µg/mL,,,,,,0.12 µg/mL
CCCCCCCCCCN[C@@]1(C)C[C@H](O[C@H]2[C@H](Oc3c4cc5cc3Oc3ccc(cc3Cl)[C@@H](O)[C@@H](NC(=O)[C@@H](CC(C)C)NC)C(=O)N[C@@H](CC(N)=O)C(=O)N[C@H]5C(=O)N[C@H]3C(=O)N[C@H](C(=O)N[C@H](C(=O)O)c5cc(O)c(CNCCCNC(=O)[C@H](O)[C@@H](O)[C@H](O)[C@H](O)CO)c(O)c5-c5cc3ccc5O)[C@H](O)c3ccc(c(Cl)c3)O4)O[C@H](CO)[C@@H](O)[C@@H]2O)O[C@@H](C)[C@H]1O,0.5 µg/mL,,,,,,0.12 µg/mL
CCCCCCCCCCNCCN[C@@]1(C)C[C@H](O[C@H]2[C@H](Oc3c4cc5cc3Oc3ccc(cc3Cl)[C@@H](O)[C@@H](NC(=O)[C@@H](CC(C)C)NC)C(=O)N[C@@H](CC(N)=O)C(=O)N[C@H]5C(=O)N[C@H]3C(=O)N[C@H](C(=O)N[C@H](C(=O)O)c5cc(O)c(CNCCO[C@@H]6O[C@H](CO)[C@@H](O)[C@H](O)[C@H]6O)c(O)c5-c5cc3ccc5O)[C@H](O)c3ccc(c(Cl)c3)O4)O[C@H](CO)[C@@H](O)[C@@H]2O)O[C@@H](C)[C@H]1O,16 µg/mL,,,,,,4 µg/mL
CN[C@H](CC(C)C)C(=O)N[C@H]1C(=O)N[C@@H](CC(N)=O)C(=O)N[C@H]2C(=O)N[C@H]3C(=O)N[C@H](C(=O)N[C@H](C(=O)O)c4cc(O)c(CNCCCNC(=O)[C@H](O)[C@@H](O)[C@H](O)[C@H](O)CO)c(O)c4-c4cc3ccc4O)[C@H](O)c3ccc(c(Cl)c3)Oc3cc2cc(c3O[C@@H]2O[C@H](CO)[C@@H](O)[C@H](O)[C@H]2O[C@H]2C[C@](C)(NCc3ccc4c(c3)OCC4)[C@H](O)[C@H](C)O2)Oc2ccc(cc2Cl)[C@H]1O,8 µg/mL,,,,,,4 µg/mL
